Data from ChEMBL document CHEMBL1629660, “Pharmacodynamics of tigecycline against phenotypically diverse Staphylococcus aureus isolates in a murine thigh model” (Antimicrob Agents Chemother, 2009).

How the values were obtained:
Acinetobacter baumannii [1] = assay: Antimicrobial activity against carbapenem-intermediate,-resistant Acinetobacter baumannii assessed as decrease in bacterial count at 0.6 times of MIC after 24 hrs by time kill analysis; assay type: functional
[2] = r2 for fCmax/MIC in methicillin-sensitive Staphylococcus aureus ATCC 25923-infected neutropenic ICR mouse
[3] = AUC in neutropenic ICR mouse infected with Staphylococcus aureus ATCC 29213 at 6.25 to 50 mg/kg, sc; assay type: ADME, organism-based; design: dose 6.25-50 mg/kg, route subcutaneous; details: plasma
Method in brief: (§1)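 Neutropenic female ICR mice (cyclophosphamide 150 and 100 mg/kg ip, 4 days and 1 day before inoculation), both thighs inoculated im with ~10^7 CFU/ml of ATCC 29213. Single sc doses of 50, 25, 12.5 or 6.25 mg/kg. Cardiac blood taken from groups of six at 8–12 times over 0.5–24 h. Serum measured by HPLC (linear 0.05–5 µg/ml). Two-compartment fit by nonlinear least squares; AUC by trapezoidal rule.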

[4] = r2 for fCmax/MIC in community acquired methicillin-resistant Staphylococcus aureus isolate 144-infected neutropenic ICR mouse
[5] = AUC (0 to 24 hrs) in neutropenic ICR mouse infected with Staphylococcus aureus ATCC 29213 at 12.5 mg/kg, sc by HPLC; assay type: ADME, organism-based; design: time < 24 hr, dose 12.5 mg/kg, route subcutaneous; details: plasma; method in brief: as §1
Staphylococcus aureus [6] = assay: Antimicrobial activity against community acquired methicillin-resistant Staphylococcus aureus isolate 156 infected in neutropenic ICR mouse assessed as change in bacterial load at 12.5 […] after 24 hrs; assay type: functional
Method in brief: (§2)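 Female ICR mice (~25 g) made neutropenic with cyclophosphamide 150 and 100 mg/kg ip, 4 and 1 days before infection. Each thigh inoculated im with 0.1 ml of ~10^7 CFU/ml from an overnight subculture. Tigecycline sc (0.2 ml) given 2 h later as single or multiple doses of 1.56–50 mg/kg, 1.56–400 mg/kg/day, 3 mice/group. Saline-injected controls. Thighs harvested at 24 h, homogenized in saline, plated on blood agar; log10 CFU change vs 0-h controls.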

[7] = r2 for fAUC/MIC in methicillin-sensitive Staphylococcus aureus ATCC 29213-infected neutropenic ICR mouse
[8] = r2 for fT>MIC in community acquired methicillin-resistant Staphylococcus aureus isolate 156-infected neutropenic ICR mouse
Staphylococcus aureus [9] = assay: Antimicrobial activity against community acquired methicillin-resistant Staphylococcus aureus isolate 156 infected in immunocompetent ICR mouse assessed as reduction in bacterial load at 1.56 […] after 24 hrs; assay type: functional
Method in brief: (§3)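 Non-neutropenic ICR mice (no cyclophosphamide). Each thigh inoculated im with 0.1 ml of ~10^8 CFU/ml. Tigecycline given sc once daily at 1.56, 3.13, 6.25 or 12.5 mg/kg starting 2 h post-infection, 3 mice/group. Thighs harvested at 24 h, homogenized, plated on blood agar; log10 CFU change vs 0-h controls.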

[10] = Tmax in neutropenic ICR mouse infected with Staphylococcus aureus ATCC 29213 at 6.25 mg/kg, sc by HPLC; assay type: ADME, organism-based; design: dose 6.25 mg/kg, route subcutaneous; details: in vivo; method in brief: as §1
Acinetobacter baumannii [11] = assay: Antimicrobial activity against carbapenem-intermediate,-resistant Acinetobacter baumannii assessed as decrease in bacterial count at 0.7 times of MIC after 24 hrs by time kill analysis; assay type: functional
[12] = Elimination half life in neutropenic ICR mouse infected with methicillin-sensitive Staphylococcus aureus ATCC 29213 at 25 mg/kg, sc by HPLC; assay type: ADME, organism-based; design: dose 25 mg/kg, route subcutaneous; details: in vivo, read-out: beta t1/2 (converted); method in brief: as §1
[13] = fAUC/MIC in community acquired methicillin-resistant Staphylococcus aureus isolate 147-infected neutropenic ICR mouse at 80% effective exposure index; assay type: functional
Method in brief: (§4)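 Single-dose serum PK in infected neutropenic mice (sc 6.25–50 mg/kg; HPLC; two-compartment fit; AUC by trapezoidal rule; lower doses simulated). Free fraction from ultrafiltration of spiked mouse serum, in triplicate. Free exposures divided by modal MIC and plotted against 24-h log10 CFU change with a sigmoidal Emax model; EI50, EI80 and stasis values read from the fitted curves.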

[14] = Protein binding in methicillin-sensitive Staphylococcus aureus ATCC 29213-infected neutropenic ICR mouse serum at 12.5 mg/kg, sc by HPLC; assay type: ADME, organism-based; design: dose 12.5 mg/kg, route subcutaneous; details: read-out: PB (converted)
[15] = r2 of fAUC/MIC in hospital-acquired methicillin-resistant Staphylococcus aureus isolate 56-infected neutropenic ICR mouse
[16] = r2 of fCmax/MIC in hospital-acquired methicillin-resistant Staphylococcus aureus isolate 56-infected neutropenic ICR mouse
Staphylococcus aureus [17] = assay: Antimicrobial activity against community acquired methicillin-resistant Staphylococcus aureus isolate 156 infected in immunocompetent ICR mouse assessed as reduction in bacterial load at […] after 24 hrs; assay type: functional; method in brief: as §3
[18] = Cmax in neutropenic ICR mouse infected with Staphylococcus aureus ATCC 29213 at 12.5 mg/kg, sc by HPLC; assay type: ADME, organism-based; design: dose 12.5 mg/kg, route subcutaneous; details: in vivo; method in brief: as §1
[19] = r2 for fAUC/MIC in community acquired methicillin-resistant Staphylococcus aureus isolate 147-infected neutropenic ICR mouse
[20] = AUC (0 to 24 hrs) in neutropenic ICR mouse infected with Staphylococcus aureus ATCC 29213 at 25 mg/kg, sc by HPLC; assay type: ADME, organism-based; design: time < 24 hr, dose 25 mg/kg, route subcutaneous; details: plasma; method in brief: as §1
[21] = r2 of fCmax/MIC in community acquired methicillin-resistant Staphylococcus aureus isolate 147-infected neutropenic ICR mouse
Staphylococcus aureus [22] = assay: Antimicrobial activity against methicillin-sensitive Staphylococcus aureus ATCC 25923 infected in neutropenic ICR mouse assessed as change in bacterial load after 24 hrs; assay type: functional; method in brief: as §2
[23] = fAUC/MIC in hospital-acquired methicillin-resistant Staphylococcus aureus isolate 152-infected neutropenic ICR mouse at 80% effective exposure index; assay type: functional; method in brief: as §4
[24] = Protein binding in methicillin-sensitive Staphylococcus aureus ATCC 29213-infected neutropenic ICR mouse serum at 6 µg/ml by HPLC; details: read-out: PB (converted)
[25] = fAUC/MIC in hospital-acquired methicillin-resistant Staphylococcus aureus isolate 56-infected neutropenic ICR mouse at 50% effective exposure index; assay type: functional; method in brief: as §4
[26] = Protein binding in methicillin-sensitive Staphylococcus aureus ATCC 29213-infected neutropenic ICR mouse serum at 25 mg/kg, sc by HPLC; assay type: ADME, organism-based; design: dose 25 mg/kg, route subcutaneous; details: read-out: PB (converted)
[27] = fAUC/MIC in community acquired methicillin-resistant Staphylococcus aureus isolate 147-infected neutropenic ICR mouse at stasis dose; assay type: functional; method in brief: as §4
[28] = r2 for fAUC/MIC in community acquired methicillin-resistant Staphylococcus aureus isolate 144-infected neutropenic ICR mouse

CN(C)c1cc(NC(=O)CNC(C)(C)C)c(O)c2c1C[C@H]1C[C@H]3[C@H](N(C)C)C(O)=C(C(N)=O)C(=O)[C@@]3(O)C(O)=C1C2=O [TIGECYCLINE]
log10cfu (Acinetobacter baumannii [1]): 1.5 | r2 [2]: 0.508 | AUC [3]: 1200 ng·h/mL | r2 [4]: 0.77 | AUC(0-t) at 24 h [5]: 9100 ng·h/mL | log10CFU/ml (Staphylococcus aureus [6]): -1.1 | r2 [7]: 0.983 | r2 [8]: 0.894% | log10cfu (Staphylococcus aureus [9]): 1.6 | Tmax [10]: 4.8 min | log10cfu (Acinetobacter baumannii [11]): 2 | half-life [12]: 11.8 h | fAUC/MIC [13]: 3.5 | fraction unbound [14]: 0.121 | r2 [15]: 0.957 | r2 [16]: 0.704 | log10cfu (Staphylococcus aureus [17]): 1.9 | Cmax [18]: 2380 ng/mL | r2 [19]: 0.966 | AUC(0-t) at 24 h [20]: 25200 ng·h/mL | r2 [21]: 0.892 | log10CFU/ml (Staphylococcus aureus [22]): 1.4 | fAUC/MIC [23]: 2.8 | fraction unbound [24]: 0.069 | fAUC/MIC [25]: 2.5 | fraction unbound [26]: 0.075 | fAUC/MIC [27]: 1.7 | r2 [28]: 0.954
